Measurements of several laboratories.
Protocols differ between the studies behind these lines.
Organism: Acinetobacter baumannii
Effect on: microbial growth

O=C(N[C@H](CO)[C@H](O)c1ccc([N+](=O)[O-])cc1)C(Cl)Cl
MIC (ATCC19606): 250 µg/mL

CN(C)c1nc(NC(=O)CNC(C)(C)C)c(O)c2c1C[C@H]1C[C@H]3[C@H](N(C)C)C(O)=C(C(N)=O)C(=O)[C@@]3(O)C(O)=C1C2=O.Cl
MIC (broth dilution; ATCC19606): > 32 µg/mL

NC1CCCCc2c1[nH]c1ccc(Cl)c(Cl)c21 (centres unmarked)
MIC (broth dilution; ATCC19606): 16 µg/mL

COc1cccc2c(O)c3c(cc12)C[C@H]1C[C@H]2[C@H](N(C)C)C(O)=C(C(N)=O)C(=O)[C@@]2(O)C(O)=C1C3=O
MIC (broth dilution; ATCC19606): > 32 µg/mL

CCn1cc(C(=O)O)c(=O)c2cc(F)c(N3CCNCC3)cc21
MIC (broth dilution; BAA747): 16 µM

CC1(C)S[C@@H]2[C@H](NC(=O)C(C(=O)O)c3ccccc3)C(=O)N2[C@H]1C(=O)O (some centres unmarked)
MIC (broth dilution): 44.3 µM

O=[N+]([O-])c1ccc(O)c2ncccc12
MIC (19606): 1.56 µM

CN(C)[C@@H]1C(O)=C(C(N)=O)C(=O)[C@@]2(O)C(O)=C3C(=O)c4c(cc5ccc(CN6CC(F)(F)C6)cc5c4O)C[C@H]3C[C@@H]12
MIC (broth dilution; ATCC19606): 32 µg/mL

O=C(O)c1ccc(-n2cc(/C=N/Nc3ccc(F)c(Cl)c3)c(-c3ccc4ccccc4c3)n2)cc1
MIC (ATCCBAA1605): 25 µg/mL

COc1ncc(O)c2c1C[C@H]1C[C@H]3[C@H](N(C)C)C(O)=C(C(N)=O)C(=O)[C@@]3(O)C(O)=C1C2=O.Cl.Cl
MIC (broth dilution; ATCC19606): 0.5 µg/mL

CCCCC(=O)N1C(=O)/C(=C(/C)O)C(=O)C1CC(C)C (centres unmarked)
MIC (ATCC19606): > 200 µg/mL

CC(C)Oc1c(NC(=O)c2ccc(NC(=O)[C@H](CC(N)=O)NC(=O)c3ccc(NC(=O)c4ccc(C#N)cn4)cc3)cc2)ccc(C(=O)Nc2ccc(C(=O)O)cc2)c1O
MIC (DSM30008): 0.125 µg/mL

NCCCNC1CCCCc2c1[nH]c1ccc(Br)cc21 (centres unmarked)
MIC (broth dilution; ATCC19606): 32 µg/mL

O=C(O)c1ccc(-n2cc(/C=N/Nc3ccc(Cl)cc3)c(-c3ccc4ccccc4c3)n2)cc1
MIC (ATCCBAA1605): 12.5 µg/mL

NCC[C@H](O)C(=O)N[C@@H]1C[C@H](N)[C@@H](O[C@H]2O[C@H](CN)[C@@H](O)[C@H](O)[C@H]2O)[C@H](O)[C@H]1O[C@H]1O[C@H](CO)[C@@H](O)[C@H](N)[C@H]1O
MIC: 2 µg/mL

O=C(O)c1ccc(-n2cc(/C=N/Nc3cccc(Cl)c3)c(-c3cccc(F)c3)n2)cc1
MIC (ATCCBAA1605): 6.25 µg/mL

N=C(N)c1ccc(OCc2cccc(COc3ccc(C(=N)N)cc3)c2)cc1
MIC (broth dilution; ATCC17978): > 200 µg/mL

O=C(Cc1ccc(O)c(O)c1)NCCCCCCCC[P+](c1ccccc1)(c1ccccc1)c1ccccc1.[Br-]
MIC (broth dilution; ATCC19606; 18 h): > 32 µg/mL

O=C(Nc1ccc2c(c1)OC(F)(F)O2)Nc1ccc(Cl)c(C(F)(F)F)c1
MIC (DSM30007): > 100 µM

O=C(O)c1ccc(-n2cc(/C=N/Nc3ccc(F)cc3)c(-c3ccc(F)cc3)n2)cc1
MIC (ATCCBAA1605): 25 µg/mL

CN[C@H](CC(C)C)C(=O)N[C@H]1C(=O)N[C@@H](CC(N)=O)C(=O)N[C@H]2C(=O)N[C@H]3C(=O)N[C@H](C(=O)N[C@H](C(=O)O)c4cc(O)cc(O)c4-c4cc3ccc4O)[C@H](O)c3ccc(c(Cl)c3)Oc3cc2cc(c3O[C@@H]2O[C@H](CO)[C@@H](O)[C@H](O)[C@H]2O[C@H]2C[C@](C)(N)[C@H](O)[C@H](C)O2)Oc2ccc(cc2Cl)[C@H]1O
MIC (broth dilution; ATCC19606; 18 h): > 32 µg/mL

CCCCCCC/C=C/C(=O)N1C(=O)/C(=C(/C)O)C(=O)C1Cc1ccc(OC(C)(C)C)cc1 (centres unmarked)
MIC (ATCC19606): > 200 µg/mL

N=C(N)c1ccc(OCCC(CCOc2ccc(C(=N)N)cc2)c2ccccc2)cc1 (centres unmarked)
MIC (broth dilution; ATCC17978): > 200 µg/mL

O=[N+]([O-])c1ccc(O)c2ncccc12
MIC (broth dilution; ATCC19606): 8 µg/mL

CN(C)[C@@H]1C(O)=C(C(N)=O)C(=O)[C@@]2(O)C(O)=C3C(=O)c4c(O)c(-c5ccccc5)nc(Cl)c4C[C@H]3C[C@@H]12.Cl
MIC (broth dilution; ATCC19606): 16 µg/mL

CCCCCCC/C=C/C(=O)N1C(=O)/C(=C(\O)CCCC)C(=O)C1CC(C)C (centres unmarked)
MIC (ATCC19606): 200 µg/mL

CCCNc1nc(N(C)C)c2c(c1O)C(=O)C1=C(O)[C@]3(O)C(=O)C(C(N)=O)=C(O)[C@@H](N(C)C)[C@@H]3C[C@@H]1C2.Cl.Cl
MIC (broth dilution; ATCC19606): > 32 µg/mL

CCCCCCC/C=C/C(=O)N1C(=O)/C(=C(\O)c2ccncc2)C(=O)C1CC(C)C (centres unmarked)
MIC (ATCC19606): > 200 µg/mL

O=C(Nc1ccc(F)c(Cl)c1)c1cc(Cl)ccc1O
MIC (broth dilution; BAA1605): > 64 µg/mL
